# Test results taken from ChEMBL document CHEMBL1140082, “Design, synthesis, and biological evaluation of potent c-Met inhibitors” (J Med Chem, 2008).
# Columns and labels:
# [1] = target: Mitogen-activated protein kinase 3 (Homo sapiens, UniProt P27361); test: Inhibition of ERK1
# [2] = Volume of distribution in iv dosed rat; format: ADME, organism-based; conditions: in vivo
# [3] = target: Vascular endothelial growth factor receptor 2 (Homo sapiens, UniProt P35968); test: Inhibition of phosphorylated KDR by HTRF assay
# Method in brief: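 HTRF assay against KDR kinase with 10-point serial dilution. ATP at two-thirds of the experimentally determined Km (Eadie-Hofstee and Lineweaver-Burke). Ki derived from the IC50.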
# [4] = target: Vascular endothelial growth factor receptor 3 (Homo sapiens, UniProt P35916); test: Inhibition of Flt4 kinase
# [5] = target: Tyrosine-protein kinase ZAP-70 (Homo sapiens, UniProt P43403); test: Inhibition of ZAP70
# Aurora kinase A = target: T1, Aurora kinase A (Homo sapiens, UniProt O14965); test: Inhibition of Aurora2
# T1 sequence (O14965 whole entry): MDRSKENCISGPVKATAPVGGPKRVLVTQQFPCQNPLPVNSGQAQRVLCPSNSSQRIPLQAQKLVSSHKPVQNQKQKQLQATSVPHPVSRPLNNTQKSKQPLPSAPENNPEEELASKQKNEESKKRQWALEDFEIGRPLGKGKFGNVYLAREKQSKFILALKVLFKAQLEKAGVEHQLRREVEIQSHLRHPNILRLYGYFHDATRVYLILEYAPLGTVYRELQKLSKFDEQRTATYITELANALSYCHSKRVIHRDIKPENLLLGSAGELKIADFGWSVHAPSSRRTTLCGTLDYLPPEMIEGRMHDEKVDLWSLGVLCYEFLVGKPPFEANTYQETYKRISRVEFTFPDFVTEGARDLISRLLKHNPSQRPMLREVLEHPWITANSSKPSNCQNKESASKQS
# [6] = target: Macrophage-stimulating protein receptor (Homo sapiens, UniProt Q04912); test: Inhibition of phosphorylated RON
# [7] = Inhibition of P38 kinase
# [8] = target: Hepatocyte growth factor receptor c-Met (Mus musculus) (UniProt P16056); test: Inhibition of human recombinant HGF-mediated cMet phosphorylation in mouse CT26 cells
# [9] = target: Ribosomal protein S6 kinase beta-1 (Homo sapiens, UniProt P23443); test: Inhibition of P70S6
# Angiopoietin-1 receptor = Angiopoietin-1 receptor (Homo sapiens, UniProt Q02763); test: Inhibition of Tie2 kinase
# [10] = target: Ribosomal protein S6 kinase alpha-5 (Homo sapiens, UniProt O75582); test: Inhibition of MSK1
# [11] = target: Mitogen-activated protein kinase 9 (Homo sapiens, UniProt P45984); test: Inhibition of JNK2
# [12] = target: Tyrosine-protein kinase JAK2 (Homo sapiens, UniProt O60674); test: Inhibition of JAK2
# [13] = target: T2, Tyrosine-protein kinase JAK3 (Homo sapiens, UniProt P52333); test: Inhibition of JAK3
# T2 sequence (P52333 whole entry): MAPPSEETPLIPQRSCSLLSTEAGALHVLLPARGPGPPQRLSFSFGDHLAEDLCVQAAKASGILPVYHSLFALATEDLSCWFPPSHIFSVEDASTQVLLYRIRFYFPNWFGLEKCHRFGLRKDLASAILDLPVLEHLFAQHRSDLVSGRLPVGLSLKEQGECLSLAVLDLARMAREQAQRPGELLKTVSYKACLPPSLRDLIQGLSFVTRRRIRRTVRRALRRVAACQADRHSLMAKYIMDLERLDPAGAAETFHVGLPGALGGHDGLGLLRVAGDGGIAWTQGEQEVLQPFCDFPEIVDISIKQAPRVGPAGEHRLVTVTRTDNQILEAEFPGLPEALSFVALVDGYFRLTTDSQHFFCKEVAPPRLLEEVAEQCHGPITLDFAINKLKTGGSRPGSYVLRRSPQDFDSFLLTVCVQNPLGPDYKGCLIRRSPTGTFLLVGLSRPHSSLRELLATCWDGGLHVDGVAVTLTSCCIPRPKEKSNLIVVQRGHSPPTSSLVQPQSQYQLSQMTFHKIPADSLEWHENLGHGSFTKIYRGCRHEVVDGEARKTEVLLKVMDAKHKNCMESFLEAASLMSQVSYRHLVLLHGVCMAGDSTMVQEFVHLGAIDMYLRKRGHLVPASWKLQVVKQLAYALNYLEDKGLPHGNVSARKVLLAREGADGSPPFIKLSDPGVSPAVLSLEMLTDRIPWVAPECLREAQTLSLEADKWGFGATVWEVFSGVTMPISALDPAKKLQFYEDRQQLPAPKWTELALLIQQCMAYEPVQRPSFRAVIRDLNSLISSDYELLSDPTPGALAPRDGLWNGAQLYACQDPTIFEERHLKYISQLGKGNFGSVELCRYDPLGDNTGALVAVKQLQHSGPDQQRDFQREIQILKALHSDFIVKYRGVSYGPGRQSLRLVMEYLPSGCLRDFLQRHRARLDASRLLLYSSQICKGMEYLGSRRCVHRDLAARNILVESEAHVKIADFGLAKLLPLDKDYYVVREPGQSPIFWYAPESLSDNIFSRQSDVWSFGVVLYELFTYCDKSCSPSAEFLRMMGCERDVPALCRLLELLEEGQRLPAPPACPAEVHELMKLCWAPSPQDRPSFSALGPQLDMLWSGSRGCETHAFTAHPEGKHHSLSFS
# [14] = target: cAMP-dependent protein kinase catalytic subunit alpha (Homo sapiens, UniProt P17612); test: Inhibition of PKAalpha
# [15] = Inhibition of IGFR
# [16] = target: Tyrosine-protein kinase Lck (Homo sapiens, UniProt P06239); test: Inhibition of LCK
# [17] = target: Tyrosine-protein kinase BTK (Homo sapiens, UniProt Q06187); test: Inhibition of BTK
# [18] = Inhibition of FGFRK
# [19] = Bioavailability in iv dosed rat; format: ADME, organism-based; conditions: in vivo
# [20] = Clearance in iv dosed rat; format: ADME, organism-based; conditions: in vivo
# [21] = target: Vascular endothelial growth factor receptor 1 (Homo sapiens, UniProt P17948); test: Inhibition of Flt1 kinase
# [22] = target: Hepatocyte growth factor receptor (Homo sapiens, UniProt P08581); test: Inhibition of cMet by HTRF assay
# [23] = target: RAC-alpha serine/threonine-protein kinase (Homo sapiens, UniProt P31749); test: Inhibition of PKBalpha
# [24] = target: Fibroblast growth factor receptor 2 (Homo sapiens, UniProt P21802); test: Inhibition of FGFRK2
# [25] = Half life in iv dosed rat; format: ADME, organism-based; conditions: in vivo
# Mus musculus = test: Inhibition of human recombinant HGF-induced cMet phosphorylation in po or ip dosed BALB/c mouse liver after 2 hrs
# [26] = Selectivity of cMet over KDR
# [27] = Selectivity of cMet over RON
# [28] = target: Serine/threonine-protein kinase pim-1 (Homo sapiens, UniProt P11309); test: Inhibition of PIM1 kinase
# [29] = target: Serine/threonine-protein kinase pim-2 (Homo sapiens, UniProt Q9P1W9); test: Inhibition of PIM2 kinase
# [30] = target: Macrophage colony-stimulating factor 1 receptor (Homo sapiens, UniProt P07333); test: Inhibition of cFMS kinase
# [31] = target: Cyclin-dependent kinase 5 (Homo sapiens, UniProt Q00535); test: Inhibition of CDK5
# [32] = Selectivity of cMet over BTK
# [33] = Selectivity of cMet over Flt2
# [34] = Selectivity of cMet over ZAP70
# [35] = Selectivity of cMet over JAK2
# [36] = Selectivity of cMet over LCK
# [37] = Selectivity of cMet over Tie2 kinase
# [38] = Selectivity of cMet over Flt1
# [39] = Selectivity of cMet over Aurora2
# [40] = Selectivity of cMet over PIM1
# [41] = Selectivity of cMet over JNK2
# [42] = Selectivity of cMet over P70S6
# [43] = Selectivity of cMet over JAK3
# [44] = Selectivity of cMet over PKBalpha
# [45] = Selectivity of cMet over PIM2
# [46] = Selectivity of cMet over CDK5
# [47] = Selectivity of cMet over MSK1
# [48] = Selectivity of cMet over FGFRK2
# [49] = Selectivity of cMet over PKAalpha
# [50] = Selectivity of cMet over ERK1
# [51] = Selectivity of cMet over P38
# [52] = Selectivity of cMet over cFMS kinase
# [53] = Selectivity of cMet over EGFR
# [54] = Selectivity of cMet over FGFRK
# A-431 = test: Cytotoxicity against human A431 cells; format: functional, cell-based
smiles,measurement,setting,value
COc1cc2c(Oc3ccc(-c4cnc(Nc5ccc(F)cc5)n(C)c4=O)cc3F)ccnc2cc1OCCCN1CCOCC1,IC50,[1],> 100 µM
same,Vd,[2],3.4 L/kg
same,Ki,[3],139 nM
same,IC50,[4],5 nM
same,IC50,[5],> 8.3 µM
same,IC50,Aurora kinase A,> 200 nM
same,Ki,[6],28 nM
same,IC50,[7],3.6 µM
same,IC50,[8],82 nM
same,IC50,[9],5.7 µM
same,IC50,Angiopoietin-1 receptor,26 nM
same,IC50,[10],> 100 µM
same,IC50,[11],> 100 µM
same,IC50,[12],3.4 µM
same,IC50,[13],> 1 µM
same,IC50,[14],> 100 µM
same,Ki,[15],22 nM
same,IC50,[16],< 4 nM
same,IC50,[17],27 nM
same,IC50,[18],> 25000 nM
same,bioavailability,[19],34%
same,clearance,[20],9.33 mL/min/kg
same,IC50,[21],45 nM
same,Ki,[22],4.9 nM
same,IC50,[23],> 100 µM
same,IC50,[24],140 nM
same,half-life,[25],144 min
same,ED90,Mus musculus,30 mg/kg
COc1cc2nccc(Oc3ccc4cc(NC(=O)Cc5ccccc5)ccc4c3)c2cc1OC,Selectivity ratio,[26],9
same,Selectivity ratio,[27],3
same,Ki,[22],89 nM
COc1cc2c(Oc3ccc(-c4cnc(Cc5ccccc5)n(C)c4=O)cc3F)ccnc2cc1OCCCN1CCOCC1,IC50,[1],> 100 µM
same,Vd,[2],3.4 L/kg
same,Ki,[3],422 nM
same,IC50,[4],120 nM
same,IC50,[5],> 5.4 µM
same,IC50,Aurora kinase A,116 nM
same,Ki,[6],195 nM
same,IC50,[7],> 25 µM
same,IC50,[9],10 µM
same,IC50,[28],> 30 µM
same,IC50,Angiopoietin-1 receptor,285 nM
same,IC50,[10],> 100 µM
same,IC50,[11],> 100 µM
same,IC50,[12],> 25 µM
same,IC50,[13],> 8.3 µM
same,IC50,[14],> 100 µM
same,Ki,[15],1450 nM
same,IC50,[16],8 nM
same,IC50,[17],19 nM
same,IC50,[18],> 1000 nM
same,bioavailability,[19],100%
same,IC50,[29],> 25 µM
same,clearance,[20],9.33 mL/min/kg
same,IC50,[21],> 1000 nM
same,Ki,[22],8.9 nM
same,IC50,[23],> 100 µM
same,IC50,[30],37 nM
same,IC50,[31],> 100 µM
same,IC50,[24],> 1000 nM
same,half-life,[25],144 min
same,ED90,Mus musculus,100 mg/kg
COc1cc2c(Oc3ccc(-c4cnc(Nc5ccc(F)cc5)n(C)c4=O)nc3)ccnc2cc1OCCCN1CCOCC1,Selectivity ratio,[32],< 10
same,Selectivity ratio,[33],> 100
same,IC50,[1],> 100 µM
same,Vd,[2],3.4 L/kg
same,Selectivity ratio,[34],> 100
same,Ki,[3],83 nM
same,Selectivity ratio,[35],> 100
same,Selectivity ratio,[36],< 10
same,Selectivity ratio,[37],> 100
same,Selectivity ratio,[38],> 100
same,IC50,Aurora kinase A,426 nM
same,Selectivity ratio,[39],> 100
same,Selectivity ratio,[40],> 100
same,Ki,[6],1.3 nM
same,Selectivity ratio,[41],> 100
same,Selectivity ratio,[42],> 100
same,IC50,[7],> 100 µM
same,IC50,[8],59 nM
same,Selectivity ratio,[43],> 100
same,IC50,[9],65 µM
same,Selectivity ratio,[44],> 100
same,IC50,[28],7.8 µM
same,IC50,Angiopoietin-1 receptor,221 nM
same,Selectivity ratio,[45],> 100
same,Selectivity ratio,[46],> 100
same,Selectivity ratio,[47],> 100
same,IC50,[10],52 µM
same,IC50,[11],4.7 µM
same,IC50,[13],> 25 µM
same,IC50,[14],> 25 µM
same,Selectivity ratio,[48],> 100
same,Ki,[15],51 nM
same,Selectivity ratio,[49],> 100
same,IC50,[16],33 nM
same,IC50,[17],126 nM
same,IC50,[18],1300 nM
same,bioavailability,[19],48%
same,Selectivity ratio,[50],> 100
same,IC50,[29],> 25 µM
same,Selectivity ratio,[51],> 100
same,clearance,[20],9.33 mL/min/kg
same,Selectivity ratio,[52],< 10
same,Ki,[22],3.4 nM
same,IC50,[23],> 100 µM
same,Selectivity ratio,[53],> 100
same,Selectivity ratio,[54],> 100
same,IC50,[31],> 100 µM
same,half-life,[25],144 min
same,ED90,Mus musculus,30 mg/kg
COc1cc2nccc(Oc3ccc(NC(=S)NC(=O)Cc4ccccc4)cc3F)c2cc1OC,IC50,A-431,8.7 nM
